Laboratory results published in ChEMBL document CHEMBL1139391, “Synthesis and structure-activity relationship of benzetimide derivatives as human CXCR3 antagonists” (Bioorg Med Chem Lett, 2008).

Tests used:
[1] = biological target: T1, C-C chemokine receptor type 1 (Homo sapiens) (UniProt P32246); assay: Displacement of [125I]MIP1alpha from human CCR1 expressed in CHO cells at 10 uM; format: cell-based
T1 sequence (whole entry): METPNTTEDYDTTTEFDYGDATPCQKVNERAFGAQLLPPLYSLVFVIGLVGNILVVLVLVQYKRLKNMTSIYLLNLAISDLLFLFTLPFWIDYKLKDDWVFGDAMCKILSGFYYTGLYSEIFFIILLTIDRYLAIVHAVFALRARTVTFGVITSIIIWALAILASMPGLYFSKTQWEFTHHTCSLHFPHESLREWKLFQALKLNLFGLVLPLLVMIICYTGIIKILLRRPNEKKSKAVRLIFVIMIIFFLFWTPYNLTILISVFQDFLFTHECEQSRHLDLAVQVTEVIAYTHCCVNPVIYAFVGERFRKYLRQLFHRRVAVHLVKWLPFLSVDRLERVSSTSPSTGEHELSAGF

[2] = biological target: C-C chemokine receptor type 2 (Homo sapiens) (UniProt P41597); assay: Displacement of [125I]MCP1 from human CCR2 expressed in CHO cells at 10 uM; format: cell-based
[3] = biological target: T2, C-C chemokine receptor type 4 (Homo sapiens) (UniProt P51679); assay: Displacement of [125I]TARC from human CCR4 expressed in CHO cells at 10 uM; format: cell-based
T2 sequence (whole entry): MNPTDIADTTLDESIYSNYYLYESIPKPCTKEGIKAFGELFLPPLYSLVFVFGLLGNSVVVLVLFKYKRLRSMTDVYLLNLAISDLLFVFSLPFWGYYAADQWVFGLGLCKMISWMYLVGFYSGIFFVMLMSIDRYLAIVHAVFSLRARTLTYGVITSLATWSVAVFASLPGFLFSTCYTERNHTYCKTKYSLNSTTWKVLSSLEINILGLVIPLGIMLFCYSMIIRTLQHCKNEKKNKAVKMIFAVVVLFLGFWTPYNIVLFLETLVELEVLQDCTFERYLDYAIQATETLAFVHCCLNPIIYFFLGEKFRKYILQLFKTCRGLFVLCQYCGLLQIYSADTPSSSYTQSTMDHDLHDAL

[4] = biological target: Interleukin-8 receptors, CXCR1/CXCR2 (Homo sapiens) (UniProt P25025+P25024); assay: Displacement of [125I]IL8 from human CXCR1/2 expressed in CHO cells at 10 uM; format: cell-based
[5] = biological target: T3, CX3C chemokine receptor 1 (Homo sapiens) (UniProt P49238); assay: Displacement of [125I]fractalkine from human […] expressed in CHO cells at 10 uM; format: cell-based
T3 sequence (whole entry): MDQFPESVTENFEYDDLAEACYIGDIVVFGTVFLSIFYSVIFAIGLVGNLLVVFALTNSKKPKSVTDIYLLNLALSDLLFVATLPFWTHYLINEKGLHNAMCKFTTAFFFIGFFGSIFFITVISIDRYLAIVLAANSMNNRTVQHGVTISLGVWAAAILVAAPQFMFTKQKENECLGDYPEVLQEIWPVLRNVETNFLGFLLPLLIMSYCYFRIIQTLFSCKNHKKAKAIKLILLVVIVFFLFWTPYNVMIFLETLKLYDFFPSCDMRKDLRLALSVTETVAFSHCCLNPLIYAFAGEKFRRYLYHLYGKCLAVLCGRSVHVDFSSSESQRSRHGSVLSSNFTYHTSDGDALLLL

[6] = biological target: T4, C-X-C chemokine receptor type 3 (Homo sapiens, UniProt P49682); assay: Antagonist activity at human CXCR3 expressed in CHO cells assessed as inhibition of ITAC-stimulated [35S]GTPgammaS binding pretreated 30 mins before ITAC challenge; format: functional, cell-based
T4 sequence (P49682 whole entry): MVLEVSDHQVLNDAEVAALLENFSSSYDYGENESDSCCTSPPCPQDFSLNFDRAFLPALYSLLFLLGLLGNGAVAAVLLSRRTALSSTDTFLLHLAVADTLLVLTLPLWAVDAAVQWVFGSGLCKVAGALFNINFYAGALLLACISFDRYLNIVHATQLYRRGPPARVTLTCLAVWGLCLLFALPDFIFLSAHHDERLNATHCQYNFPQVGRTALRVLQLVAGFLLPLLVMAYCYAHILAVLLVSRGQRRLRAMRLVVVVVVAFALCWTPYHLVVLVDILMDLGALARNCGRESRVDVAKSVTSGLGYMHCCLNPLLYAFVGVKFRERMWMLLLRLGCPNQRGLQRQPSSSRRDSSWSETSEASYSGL

[7] = biological target: T5, Muscarinic acetylcholine receptor M1 (Homo sapiens, UniProt P11229); assay: Binding affinity to human muscarinic M1 receptor
T5 sequence (P11229 whole entry): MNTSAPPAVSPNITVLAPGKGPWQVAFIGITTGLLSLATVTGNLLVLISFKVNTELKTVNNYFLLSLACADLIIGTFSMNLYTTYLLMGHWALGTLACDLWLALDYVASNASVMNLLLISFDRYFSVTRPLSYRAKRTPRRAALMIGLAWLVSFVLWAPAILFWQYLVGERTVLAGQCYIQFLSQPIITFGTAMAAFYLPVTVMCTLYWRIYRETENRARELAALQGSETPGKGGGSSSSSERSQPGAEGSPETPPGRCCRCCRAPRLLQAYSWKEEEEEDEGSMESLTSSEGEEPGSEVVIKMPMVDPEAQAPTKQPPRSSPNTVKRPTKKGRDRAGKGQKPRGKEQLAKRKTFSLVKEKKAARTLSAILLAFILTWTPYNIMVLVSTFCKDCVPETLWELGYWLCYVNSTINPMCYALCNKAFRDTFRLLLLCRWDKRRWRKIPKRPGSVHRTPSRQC

[8] = biological target: T6, Muscarinic acetylcholine receptor M2 (Homo sapiens, UniProt P08172); assay: Binding affinity to human muscarinic M2 receptor
T6 sequence (P08172 whole entry): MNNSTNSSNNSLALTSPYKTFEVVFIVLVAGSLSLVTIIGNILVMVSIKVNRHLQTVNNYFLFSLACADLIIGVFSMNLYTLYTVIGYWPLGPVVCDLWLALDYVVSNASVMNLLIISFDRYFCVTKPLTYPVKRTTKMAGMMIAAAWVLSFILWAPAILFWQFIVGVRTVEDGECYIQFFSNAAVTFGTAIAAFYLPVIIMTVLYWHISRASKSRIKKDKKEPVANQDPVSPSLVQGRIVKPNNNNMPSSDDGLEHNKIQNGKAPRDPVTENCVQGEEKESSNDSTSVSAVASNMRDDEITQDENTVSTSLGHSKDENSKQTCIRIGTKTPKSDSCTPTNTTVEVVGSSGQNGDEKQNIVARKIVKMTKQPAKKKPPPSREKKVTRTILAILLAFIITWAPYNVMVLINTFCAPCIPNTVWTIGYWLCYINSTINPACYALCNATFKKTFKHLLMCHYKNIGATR

[9] = biological target: Muscarinic acetylcholine receptor M3 (Homo sapiens, UniProt P20309); assay: Binding affinity to human muscarinic M3 receptor
[10] = tested on: PBMC; assay: Reduction of ITAC-induced migration in PHA/IL-2 activated human PBMC pretreated 10 mins before ITAC challenge after 3 hrs by fluorescent plate reader; format: functional, cell-based
Procedure, shortened: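 Cells pre-incubated with compound for 10 min at 25 °C. 80,000 cells per well placed on the filter topside, in 6-fold replicates. Lower wells held 3 nM human ITAC. After 3 h at 37 °C, non-migrated cells were removed and migrated cells quantified by fluorescence plate reader.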

[11] = biological target: T4, C-X-C chemokine receptor type 3; assay: Displacement of [125I]ITAC from CXCR3 in PHA/IL-2 activated human PBMC pretreated 30 mins before [125I]ITAC challenge after 1 hr by liquid scintillation counter
Procedure, shortened: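 Pre-incubated with compound for 30 min. 80 pM [125I]-ITAC (2000 Ci/mmol) added for 60 min at 4 °C. Harvested on polyethyleneimine-presoaked GF/B filters; radioactivity counted by liquid scintillation.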

Muscarinic acetylcholine receptor M3, sequence (P20309 whole entry): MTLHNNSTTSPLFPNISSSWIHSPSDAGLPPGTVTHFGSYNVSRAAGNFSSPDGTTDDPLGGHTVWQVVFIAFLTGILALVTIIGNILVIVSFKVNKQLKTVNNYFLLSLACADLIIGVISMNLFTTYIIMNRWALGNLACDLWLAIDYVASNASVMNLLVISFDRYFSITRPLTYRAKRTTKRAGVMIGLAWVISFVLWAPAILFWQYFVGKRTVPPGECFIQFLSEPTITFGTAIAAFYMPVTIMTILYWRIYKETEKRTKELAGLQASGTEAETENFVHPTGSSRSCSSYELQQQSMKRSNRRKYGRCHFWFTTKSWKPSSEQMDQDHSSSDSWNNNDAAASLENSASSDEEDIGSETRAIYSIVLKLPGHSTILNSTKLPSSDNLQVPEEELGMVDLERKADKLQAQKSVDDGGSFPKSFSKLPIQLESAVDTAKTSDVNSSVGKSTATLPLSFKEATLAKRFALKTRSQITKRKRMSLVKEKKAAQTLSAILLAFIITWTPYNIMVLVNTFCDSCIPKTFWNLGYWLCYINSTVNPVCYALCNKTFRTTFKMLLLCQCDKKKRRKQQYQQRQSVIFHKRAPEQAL
C-C chemokine receptor type 2 (Homo sapiens), sequence (P41597 whole entry, looked up): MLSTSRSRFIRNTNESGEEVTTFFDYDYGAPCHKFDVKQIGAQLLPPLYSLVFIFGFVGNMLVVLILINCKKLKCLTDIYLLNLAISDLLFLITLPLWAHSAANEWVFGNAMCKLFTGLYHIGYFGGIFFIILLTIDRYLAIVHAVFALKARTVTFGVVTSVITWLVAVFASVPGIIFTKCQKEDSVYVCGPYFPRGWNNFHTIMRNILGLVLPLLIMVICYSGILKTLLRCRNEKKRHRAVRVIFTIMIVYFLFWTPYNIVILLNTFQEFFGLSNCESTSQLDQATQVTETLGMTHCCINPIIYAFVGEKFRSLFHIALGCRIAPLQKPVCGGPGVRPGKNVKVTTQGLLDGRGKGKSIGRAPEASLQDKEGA

Row | SMILES | inhibition [1] [%] | inhibition [2] [%] | inhibition [3] [%] | inhibition [4] [%] | inhibition [5] [%] | IC50 [6] [nM] | IC50 [7] [nM] | IC50 [8] [nM] | IC50 [9] [nM] | IC50 [10] [nM] | IC50 [11] [nM]
1 | O=C1CCC(c2ccccc2)(C2CCN(Cc3ccc(Br)cc3)CC2)C(=O)N1 (stereo in doubt; (-)-1a) [listing 1 of 2 here] | < 25 | < 25 | < 25 | < 25 | < 25 | – | – | – | – | – | –
2 | O=C1CCC(c2ccccc2)(C2CCN(Cc3ccc(Br)cc3)CC2)C(=O)N1 (stereo in doubt; (-)-1a) [listing 2 of 2 here] | – | – | – | – | – | 610 | 9600 | > 10000 | > 10000 | 690 | 330
